Assay results: ChEMBL document CHEMBL4321830, “A Chemical-Intervention Strategy To Circumvent Peptide Hydrolysis by d-Stereoselective Peptidases” (J Med Chem, 2019)
Active and inactive are the calls of the source. The calls are words filed in the database; no cut-off is given here. Where a SMILES comes first, the peptide text is derived from it. [ ]: non-standard residue; d: D form. The star is where a group is joined. d(aIle) = CC[C@H](C)[C@@H](N)C(=O)O; NMeF = CN[C@@H](Cc1ccccc1)C(=O)O; dDab = NCC[C@@H](N)C(=O)O; Octanoyl = CCCCCCCC(=O)*; Dab = NCC[C@H](N)C(=O)O; Aib = CC(C)(N)C(=O)O; Sar = CNCC(=O)O

Key:
D-peptidase TriF = assay: Substrate activity at Paenibacillus polymyxa CICC10580 D-peptidase TriF expressed in Escherichia coli BL21 assessed as enzyme-mediated compound hydrolysis at 50 uM incubated for 24 hrs by UPLC-MS analysis; assay type: ADME; conditions: read-out: Activity
Method in brief: (§1)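 His-purified (Ni-NTA) enzyme from IPTG-induced E. coli BL21 (200 μM IPTG after 15 °C hold). Substrate 50 μM with BogQ 20 nM for 1 h or TriFpep 200 nM for 24 h, 37 °C, in 25% PBS pH 7.4. Quenched with cold methanol, cleavage ratio by UPLC–MS at end point; two independent experiments.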

Escherichia coli [1] = assay: Antibacterial activity against Escherichia coli NCTC 12241 assessed as bacterial growth inhibition by microbroth dilution method; assay type: functional
Staphylococcus aureus = assay: Antibacterial activity against Staphylococcus aureus NCTC 10788 assessed as bacterial growth inhibition by microbroth dilution method; assay type: functional
D-peptidase BogQ = assay: Substrate activity at bacterial D-peptidase BogQ expressed in Escherichia coli BL21 assessed as enzyme-mediated compound hydrolysis at 50 uM incubated for 1 hr by UPLC-MS analysis; assay type: ADME; conditions: bacteria; read-out: Activity; method in brief: as §1
[2] = Hemolytic activity in sheep erythrocytes assessed as hemolysis at 200 ug/ml incubated for 30 by spectrophotometry relative to control; assay type: ADME, cell-based, Ovis aries, Erythrocyte; conditions: read-out: Activity
Method in brief: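 Defibrinated sheep blood washed four times in PBS, resuspended, mixed 1:1 with peptide in PBS (200 μg/mL in well before mixing); 30 min, 37 °C. Diluted, centrifuged, supernatant absorbance at 415 nm. Percent hemolysis relative to 0.1% Triton X-100, PBS blank; triplicate, two independent experiments averaged.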

Escherichia coli [3] = assay: Binding affinity to Escherichia coli NCTC 12241 lipid 2 assessed as formation of zone of inhibition at 60 uM incubated for 16 hrs by spot-on-lawn assay
Method in brief: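 E. coli NCTC 12241 suspended to OD600 ~1.0 in MHB, mixed into molten 0.75% MH soft agar and poured over 1.5% MHA. Peptide (final 60 μM) preincubated at 37 °C with 7 equiv chemically synthesized Gram-positive lipid II, 10 μL spotted alongside peptide alone; 16 h, 37 °C. Loss of inhibition zone indicates lipid II sequestration.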

| Structure (SMILES) | metabolised at 24 h, 50 µM (D-peptidase TriF) | MIC (Escherichia coli [1]) | MIC (Staphylococcus aureus) | metabolised at 1 h, 50 µM (D-peptidase BogQ) | hemolysis at 0.5 h, 200 ug/ml [2] | Activity (Escherichia coli [3]) |
| --- | --- | --- | --- | --- | --- | --- |
| CCCCCCCC(=O)N[C@@H](C(=O)N[C@H](CCN)C(=O)NCC(=O)N[C@H](CO)C(=O)N[C@H](Cc1c[nH]c2ccccc12)C(=O)NC(C)(C)C(=O)N[C@@H](CCN)C(=O)N[C@H](CCN)C(=O)N[C@@H](Cc1ccccc1)C(=O)N[C@@H](CCC(=O)O)C(=O)N[C@H](C(=O)N[C@@H](C(=O)N[C@@H](C)C(=O)O)C(C)C)C(C)C)C(C)C (Octanoyl-[dV][dDab]G[dS][dW][Aib][Dab][dDab]FEV[dV]A-OH) | 0% | 3.13 µg/mL | > 50 µg/mL |  |  |  |
| CCCCCCCC(=O)N[C@@H](C(=O)N[C@H](CCN)C(=O)N(C)CC(=O)N[C@H](CO)C(=O)N[C@H](Cc1c[nH]c2ccccc12)C(=O)N[C@@H](CO)C(=O)N[C@@H](CCN)C(=O)N[C@H](CCN)C(=O)N(C)[C@@H](Cc1ccccc1)C(=O)N[C@@H](CCC(=O)O)C(=O)N[C@H](C(=O)N[C@@H](C(=O)N[C@@H](C)C(=O)O)C(C)C)C(C)C)C(C)C (Octanoyl-[dV][dDab][Sar][dS][dW]S[Dab][dDab][NMeF]EV[dV]A-OH) |  | > 50 µg/mL | > 50 µg/mL | < 5% |  |  |
| CCCCCCCC(=O)N[C@@H](C(=O)N[C@H](CCN)C(=O)N(C)CC(=O)N[C@H](CO)C(=O)N[C@H](Cc1c[nH]c2ccccc12)C(=O)N[C@@H](CO)C(=O)N[C@@H](CCN)C(=O)N[C@H](CCN)C(=O)N[C@@H](Cc1ccccc1)C(=O)N[C@@H](CCC(=O)O)C(=O)N[C@H](C(=O)N[C@@H](C(=O)N[C@@H](C)C(=O)O)C(C)C)C(C)C)C(C)C (Octanoyl-[dV][dDab][Sar][dS][dW]S[Dab][dDab]FEV[dV]A-OH) |  | > 50 µg/mL | > 50 µg/mL | > 90% |  |  |
| CCCCCCCC(=O)N[C@@H](C(=O)N[C@H](C)C(=O)NCC(=O)N[C@H](CO)C(=O)N[C@H](Cc1c[nH]c2ccccc12)C(=O)N(C)CC(=O)N[C@@H](CCN)C(=O)N[C@H](CCN)C(=O)N(C)[C@@H](Cc1ccccc1)C(=O)N[C@@H](CCC(=O)O)C(=O)N[C@H](C(=O)N[C@@H](C(=O)N[C@@H](C)C(=O)O)C(C)C)C(C)C)C(C)C (Octanoyl-[dV][dA]G[dS][dW][Sar][Dab][dDab][NMeF]EV[dV]A-OH) | 0% | > 50 µg/mL | > 50 µg/mL | 11% |  |  |
| CCCCCCCC(=O)N[C@@H](C(=O)N[C@H](CCN)C(=O)NCC(=O)N[C@H](CO)C(=O)N[C@H](Cc1c[nH]c2ccccc12)C(=O)N[C@@H](CO)C(=O)N[C@@H](CCN)C(=O)N[C@H](CCN)C(=O)N(C)[C@@H](Cc1ccccc1)C(=O)N[C@@H](CCC(=O)O)C(=O)N[C@H](C(=O)N[C@@H](C(=O)N[C@@H](C)C(=O)O)C(C)C)C(C)C)C(C)C (Octanoyl-[dV][dDab]G[dS][dW]S[Dab][dDab][NMeF]EV[dV]A-OH) |  | 6.25 µg/mL | > 50 µg/mL | 15% | 30% | Active |
| CCCCCCCC(=O)N[C@@H](C(=O)N[C@@H](CCN)C(=O)NCC(=O)N[C@H](CO)C(=O)N[C@H](Cc1c[nH]c2ccccc12)C(=O)N[C@@H](CO)C(=O)N[C@@H](CCN)C(=O)N[C@H](CCN)C(=O)N[C@@H](Cc1ccccc1)C(=O)N[C@@H](CCC(=O)O)C(=O)N[C@H](C(=O)N[C@@H](C(=O)N[C@@H](C)C(=O)O)C(C)C)C(C)C)C(C)C (Octanoyl-[dV][Dab]G[dS][dW]S[Dab][dDab]FEV[dV]A-OH) |  | > 50 µg/mL | > 50 µg/mL | 60% |  |  |
| CCCCCCCC(=O)N[C@@H](C(=O)N[C@H](CCN)C(=O)NCC(=O)N[C@H](CO)C(=O)N[C@H](Cc1c[nH]c2ccccc12)C(=O)N(C)CC(=O)N[C@@H](CCN)C(=O)N[C@H](CCN)C(=O)N[C@@](C)(Cc1ccccc1)C(=O)N[C@@H](CCC(=O)O)C(=O)N[C@H](C(=O)N[C@@H](C(=O)N[C@@H](C)C(=O)O)C(C)C)C(C)C)C(C)C | 0% | > 50 µg/mL | > 50 µg/mL | 39% |  |  |
| CCCCCCCC(=O)N[C@@H](C(=O)N[C@@H](C(=O)NCC(=O)N[C@H](CO)C(=O)N[C@H](Cc1c[nH]c2ccccc12)C(=O)N(C)CC(=O)N[C@@H](CCN)C(=O)N[C@H](CCN)C(=O)N(C)[C@@H](Cc1ccccc1)C(=O)N[C@@H](CCC(=O)O)C(=O)N[C@H](C(=O)N[C@@H](C(=O)N[C@@H](C)C(=O)O)C(C)C)C(C)C)C(C)C)C(C)C (Octanoyl-[dV][dV]G[dS][dW][Sar][Dab][dDab][NMeF]EV[dV]A-OH) | 0% | > 50 µg/mL | > 50 µg/mL | 12% |  |  |
| CCCCCCCC(=O)N[C@@H](C(=O)N[C@H](CCN)C(=O)NCC(=O)N[C@H](CO)C(=O)N[C@H](Cc1c[nH]c2ccccc12)C(=O)N(C)CC(=O)N[C@@H](CCN)C(=O)N[C@H](CCN)C(=O)N(C)[C@@H](Cc1ccccc1)C(=O)N[C@@H](CCC(=O)O)C(=O)N[C@H](C(=O)N[C@@H](C(=O)N[C@@H](C)C(=O)O)C(C)C)C(C)C)C(C)C (Octanoyl-[dV][dDab]G[dS][dW][Sar][Dab][dDab][NMeF]EV[dV]A-OH) | 0% | 6.25 µg/mL | > 50 µg/mL | 43% | 60 to 78% | Active |
| CCCCCCCC(=O)N[C@@H](C(=O)N[C@H](CCN)C(=O)NCC(=O)N[C@H](CO)C(=O)N[C@H](Cc1c[nH]c2ccccc12)C(=O)N[C@@H](CO)C(=O)N[C@@H](CCN)C(=O)N[C@H](CCN)C(=O)N[C@@](C)(Cc1ccccc1)C(=O)N[C@@H](CCC(=O)O)C(=O)N[C@H](C(=O)N[C@@H](C(=O)N[C@@H](C)C(=O)O)C(C)C)C(C)C)C(C)C |  | > 50 µg/mL | > 50 µg/mL | 39% |  |  |
| CCCCCCCC(=O)N[C@@H](C(=O)N[C@H](CCN)C(=O)NC(C)(C)C(=O)N[C@H](CO)C(=O)N[C@H](Cc1c[nH]c2ccccc12)C(=O)N[C@@H](CO)C(=O)N[C@@H](CCN)C(=O)N[C@H](CCN)C(=O)N(C)[C@@H](Cc1ccccc1)C(=O)N[C@@H](CCC(=O)O)C(=O)N[C@H](C(=O)N[C@@H](C(=O)N[C@@H](C)C(=O)O)C(C)C)C(C)C)C(C)C (Octanoyl-[dV][dDab][Aib][dS][dW]S[Dab][dDab][NMeF]EV[dV]A-OH) |  | > 50 µg/mL | > 50 µg/mL | < 5% |  |  |
| CCCCCCCC(=O)N[C@@H](C(=O)N[C@H](CCN)C(=O)NCC(=O)N[C@H](CO)C(=O)N[C@H](Cc1c[nH]c2ccccc12)C(=O)N(C)CC(=O)N[C@@H](CCN)C(=O)N[C@H](CCN)C(=O)N[C@@](C)(Cc1ccccc1)C(=O)N[C@@H](CCC(=O)O)C(=O)N[C@H](C(=O)N[C@@H](C(=O)N[C@@H](C)C(=O)O)[C@@H](C)CC)C(C)C)C(C)C | 0% | > 50 µg/mL | > 50 µg/mL | 40% |  |  |
| CCCCCCCC(=O)N[C@@H](C(=O)N[C@H](CCN)C(=O)NCC(=O)N[C@H](CO)C(=O)N[C@H](Cc1c[nH]c2ccccc12)C(=O)N[C@@H](CO)C(=O)N[C@@H](CCN)C(=O)N[C@H](CCN)C(=O)N[C@@H](Cc1ccccc1)C(=O)N[C@@H](CCC(=O)O)C(=O)N[C@H](C(=O)N[C@@H](C(=O)N[C@@H](C)C(=O)O)C(C)C)C(C)C)C(C)C (Octanoyl-[dV][dDab]G[dS][dW]S[Dab][dDab]FEV[dV]A-OH) | 100% | 1.56 µg/mL | 50 µg/mL | > 90% | 53% |  |
| CCCCCCCC(=O)N[C@@H](C(=O)N[C@H](CCN)C(=O)NC(C)(C)C(=O)N[C@H](CO)C(=O)N[C@H](Cc1c[nH]c2ccccc12)C(=O)N[C@@H](CO)C(=O)N[C@@H](CCN)C(=O)N[C@H](CCN)C(=O)N[C@@H](Cc1ccccc1)C(=O)N[C@@H](CCC(=O)O)C(=O)N[C@H](C(=O)N[C@@H](C(=O)N[C@@H](C)C(=O)O)C(C)C)C(C)C)C(C)C (Octanoyl-[dV][dDab][Aib][dS][dW]S[Dab][dDab]FEV[dV]A-OH) |  | > 50 µg/mL | > 50 µg/mL | > 90% |  |  |
| CCCCCCCC(=O)N[C@@H](C(=O)N[C@H](CCN)C(=O)NCC(=O)N[C@H](CO)C(=O)N[C@H](Cc1c[nH]c2ccccc12)C(=O)N(C)CC(=O)N[C@@H](CCN)C(=O)N[C@H](CCN)C(=O)N(C)[C@@H](Cc1ccccc1)C(=O)N[C@@H](CCC(=O)O)C(=O)N[C@H](C(=O)N[C@@H](C(=O)N[C@@H](C)C(=O)O)[C@@H](C)CC)C(C)C)C(C)C (Octanoyl-[dV][dDab]G[dS][dW][Sar][Dab][dDab][NMeF]EV[d(aIle)]A-OH) | 0% | 3.13 µg/mL | > 50 µg/mL | 46% |  |  |
| CCCCCCCC(=O)N[C@@H](C(=O)N[C@H](CCN)C(=O)NCC(=O)N[C@H](CO)C(=O)N[C@H](Cc1c[nH]c2ccccc12)C(=O)N(C)CC(=O)N[C@@H](CCN)C(=O)N[C@H](CCN)C(=O)N[C@@H](Cc1ccccc1)C(=O)N[C@@H](CCC(=O)O)C(=O)N[C@H](C(=O)N[C@@H](C(=O)N[C@@H](C)C(=O)O)C(C)C)C(C)C)C(C)C (Octanoyl-[dV][dDab]G[dS][dW][Sar][Dab][dDab]FEV[dV]A-OH) | 0% | 3.13 µg/mL | > 50 µg/mL |  | 38% | Active |
